Test [1] concerns K562. The test is described as follows: Inhibition of Rap1a protein modification in human K562 cells at 50 uM by Western blot. Type of test: functional, cell-based. The gist of the method:
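K562 leukemia suspension cultures (5 × 10^6 cells/5 ml, fresh medium) incubated 24 h with compound, tested over 1, 2.5, 5, 10, 25 and 50 µM. Protein quantified by BCA; lysates run on 12% gel, transferred to PVDF, probed sequentially with primary and secondary antibodies (45 min each) for Rap1a, detected by ECL chemiluminescence.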

In test [2] the test system is K562. As to the kind of experiment: Inhibition of Rap1a protein modification in human K562 cells by Western blot relative to lovastatin. It counts as functional. Summed up:
(§1)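 K562 cells in suspension culture (5 × 10^6 cells/5 ml, fresh medium) exposed 24 h to 1, 2.5, 5, 10, 25 or 50 µM compound. Protein quantified by BCA, resolved on 12% SDS gel, transferred to PVDF, probed for Rap1a with primary then secondary antibody (45 min each), ECL detection.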
For orientation: Immunoblotting shows a protein as a band on a membrane.

Test [3] deals with K562. The test is described as follows: Growth inhibition of human K562 cells after 24 hrs. Type of test: functional. The settings on record: K562, 24 h. Summed up:
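K562 leukaemia cells (ATCC, grown per ATCC protocol), asynchronous suspension cultures at 5 × 10^6 cells/5 ml in fresh medium, exposed to compound for 24 h. Growth followed by 3H-thymidine incorporation. GI50 taken from quadruplicate dose–response curves.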

Test [4] has as its target T1, Geranylgeranyl pyrophosphate synthase (Homo sapiens) (UniProt O95749).
T1 sequence (whole entry): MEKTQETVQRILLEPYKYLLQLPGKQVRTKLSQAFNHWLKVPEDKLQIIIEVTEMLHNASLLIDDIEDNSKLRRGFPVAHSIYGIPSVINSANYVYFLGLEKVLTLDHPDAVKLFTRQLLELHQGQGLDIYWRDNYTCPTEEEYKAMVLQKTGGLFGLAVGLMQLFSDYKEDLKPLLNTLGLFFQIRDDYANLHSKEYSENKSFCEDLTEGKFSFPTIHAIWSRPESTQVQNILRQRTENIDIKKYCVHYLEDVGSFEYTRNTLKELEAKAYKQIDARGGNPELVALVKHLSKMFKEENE
As to the kind of experiment: Inhibition of human recombinant GGDPS expressed in BL21 gold bacteria at 10 uM relative to control. More on the design: scale not given: the % may be the effect or the level left. The gist of the method: (§2)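 GST-tagged recombinant human GGDPS expressed in BL21 gold E. coli (IPTG induction), glutathione-affinity purified. Reaction: 20 µM FPP, 40 µM [14C]IPP in 50 mM imidazole pH 7.5, 0.5 mM MgCl2, 0.5 mM ZnCl2. 10-min inhibitor preincubation, substrates added together, 1 h at 37 °C. [14C]GGPP extracted into butanol and counted by scintillation; activity as % of control, n = 3.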

Test [5] concerns the target T2, Farnesyl pyrophosphate synthase (Homo sapiens) (UniProt P14324).
T2 sequence (whole entry): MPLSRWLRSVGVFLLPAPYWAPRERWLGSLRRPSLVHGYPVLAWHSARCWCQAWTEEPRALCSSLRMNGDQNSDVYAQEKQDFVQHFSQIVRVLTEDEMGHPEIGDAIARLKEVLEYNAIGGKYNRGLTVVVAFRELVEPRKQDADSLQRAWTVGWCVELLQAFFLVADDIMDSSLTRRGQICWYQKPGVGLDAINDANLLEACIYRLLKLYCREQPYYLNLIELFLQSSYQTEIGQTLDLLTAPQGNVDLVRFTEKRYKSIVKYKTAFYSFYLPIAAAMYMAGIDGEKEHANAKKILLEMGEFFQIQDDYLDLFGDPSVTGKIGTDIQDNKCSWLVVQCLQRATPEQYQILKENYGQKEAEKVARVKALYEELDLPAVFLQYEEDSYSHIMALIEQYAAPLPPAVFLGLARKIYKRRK
As to the kind of experiment: Inhibition of human recombinant FDPS expressed in BL21 gold bacteria at 100 uM relative to control. Further details: scale not given: the % may be the effect or the level left. Summed up: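 GST-tagged recombinant human FDPS expressed in BL21 gold E. coli (IPTG induction), glutathione-affinity purified. Reaction: 20 µM GPP, 40 µM [14C]IPP in 50 mM Tris pH 7.7, 10 mM NaF, 2 mM MgCl2, 1 mg/mL BSA. 10-min enzyme–inhibitor preincubation, substrates added, 1 h at 37 °C. Butanol-extracted product counted by scintillation; n = 3.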

Test [6] concerns the target T1, Geranylgeranyl pyrophosphate synthase (Homo sapiens). The test is described as follows: Inhibition of human recombinant GGDPS expressed in BL21 gold bacteria at 100 uM relative to control. More on the design: scale not given: the % may be the effect or the level left. The gist of the method: as §2
Test [7] deals with K562. As to the kind of experiment: Inhibition of Rap1a protein geranylgernaylation modification in human K562 cells upto 10 uM by Western blot. Type of test: functional, cell-based. The gist of the method: as §1
The target in test [8] is T3, Farnesyl pyrophosphate synthase (Homo sapiens, UniProt P14324).
T3 sequence (P14324 whole entry): T2 sequence (whole entry)
The test is described as follows: Inhibition of human recombinant FDPS expressed in BL21 gold bacteria. Summed up:
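GST-tagged recombinant human enzyme expressed in BL21 gold bacteria (IPTG induction), purified by affinity chromatography or glutathione agarose. Reaction: 20 µM GPP, 40 µM 14C IPP in 50 mM Tris pH 7.7, 10 mM NaF, 2 mM MgCl2, 1 mg/mL BSA. 10-min preincubation with inhibitor, substrates then added; 1 h at 37 °C. Products extracted with saturated butanol; 14C incorporation by scintillation counting; n = 3.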

By GI50 is commonly meant the concentration that inhibits growth by half. One may read the pIC50 as the IC50 on a negative log10 scale, so that one unit is a factor of ten.

pIC50: −log10 of the molar value. Active and inactive are the calls of the source. No cut-off for these calls is given here.

On to `CC(C)=CCC/C(C)=C\CC(P(=O)(O)O)P(=O)(O)O`, for which, in the test with K562 [1], the result was inactive. For the same compound, the Activity in the test on K562 [2] was >50 µM. Also, the GI50 in the test on K562 [3] was > 100 µM.

In turn, `CC(C)=CCC/C(C)=C\CC(C/C=C(/C)CCC=C(C)C)(P(=O)(O)O)P(=O)(O)O` came in with an Activity in the test with K562 [2] of 25 µM. The GI50 with K562 [3] is > 100 µM.

In turn, `CC(C)=CCC/C(C)=C/CC(C/C=C(\C)CCC=C(C)C)(P(=O)(O)O)P(=O)(O)O` [DIGERANYL BISPHOSPHONATE] came in with an Activity with K562 [2] of 25 µM. Besides, the 50% growth inhibitory concentration (GI50) in the test on K562 [3] is > 100 µM.

In the test with K562 [2], `CC(C)=CCC/C(C)=C\CC/C(C)=C/CC(P(=O)(O)O)P(=O)(O)O` displayed an Activity of 50 µM.

On to `CC(C)=CCC/C(C)=C/CC(C/C=C(\C)CCC=C(C)C)(P(=O)(OCOC(=O)C(C)(C)C)OCOC(=O)C(C)(C)C)P(=O)(OCOC(=O)C(C)(C)C)OCOC(=O)C(C)(C)C`, for which the Activity in test [4] was found to be 96%; with K562 [2], 10 µM. In the test on K562 [3], this compound displayed a GI50 of 58 µM.

With `CC(C)=CCC/C(C)=C\CC/C(C)=C\CC(P(=O)(OCOC(=O)C(C)(C)C)OCOC(=O)C(C)(C)C)P(=O)(OCOC(=O)C(C)(C)C)OCOC(=O)C(C)(C)C`, the Activity in the test with K562 [2] is >50 µM. This compound also came in with a GI50 in the test on K562 [3] of 2.9 µM.

Regarding `CC(C)=CCC(CC=C(C)C)(P(=O)(O)O)P(=O)(O)O`, the result in the test with K562 [1] was inactive. Also, the Activity in the test with K562 [2] is >50 µM. In addition, the GI50 in the test with K562 [3] is > 100 µM.

For `CC(C)=CCC/C(C)=C\CC(P(=O)(OCOC(=O)C(C)(C)C)OCOC(=O)C(C)(C)C)P(=O)(OCOC(=O)C(C)(C)C)OCOC(=O)C(C)(C)C`, the outcome with K562 [1] was inactive. Also, in the test on K562 [2], the Activity is >50 µM. The compound also displayed a GI50 in the test with K562 [3] of 7 µM.

Regarding `CC(C)=CCC/C(C)=C/CC(P(=O)(OCOC(=O)C(C)(C)C)OCOC(=O)C(C)(C)C)P(=O)(OCOC(=O)C(C)(C)C)OCOC(=O)C(C)(C)C`, the result in the test on K562 [1] was inactive. Also, the Activity was 99% in test [5], 10 µM in the test on K562 [2] and 100% in test [6]. Halving of growth in the test on K562 [3] (GI50) required 8.1 µM.

As for `CC(C)=CCC/C(C)=C\CC(C/C=C(\C)CCC=C(C)C)(P(=O)(OCOC(=O)C(C)(C)C)OCOC(=O)C(C)(C)C)P(=O)(OCOC(=O)C(C)(C)C)OCOC(=O)C(C)(C)C`, the Activity in the test with K562 [2] was found to be 25 µM. In addition, the GI50 with K562 [3] was > 100 µM.

As for `CC(C)=CCC/C(C)=C/CC(CC=C(C)C)(P(=O)(OCOC(=O)C(C)(C)C)OCOC(=O)C(C)(C)C)P(=O)(OCOC(=O)C(C)(C)C)OCOC(=O)C(C)(C)C`, the Activity amounted to 101% in test [4] and 1 µM in the test with K562 [2]. Also, the result in the test with K562 [1] was inactive. This compound came in with a GI50 in the test with K562 [3] of 5.2 µM.

Regarding `CC(C)=CCC/C(C)=C\CC(C/C=C(/C)CCC=C(C)C)(P(=O)(OCOC(=O)C(C)(C)C)OCOC(=O)C(C)(C)C)P(=O)(OCOC(=O)C(C)(C)C)OCOC(=O)C(C)(C)C`, in the test with K562 [2], the Activity stood at 10 µM. The GI50 with K562 [3] is > 100 µM.

With `CC(C)=CCC/C(C)=C/CC(CC=C(C)C)(P(=O)(O)O)P(=O)(O)O`, the Activity in test [4] was determined as 38%; in the test with K562 [2], 25 µM. Besides, the GI50 in the test on K562 [3] is > 100 µM.

In the case of `CC(C)=CCC/C(C)=C\CC(CC=C(C)C)(P(=O)(OCOC(=O)C(C)(C)C)OCOC(=O)C(C)(C)C)P(=O)(OCOC(=O)C(C)(C)C)OCOC(=O)C(C)(C)C`, the result with K562 [1] was inactive. The result with K562 [7] was Active. Besides, in the test with K562 [2], the Activity came to 5 µM. Moreover, the GI50 in the test on K562 [3] came out at 21 µM.

On to `CC(C)=CCC/C(C)=C/CC/C(C)=C\CC(P(=O)(OCOC(=O)C(C)(C)C)OCOC(=O)C(C)(C)C)P(=O)(OCOC(=O)C(C)(C)C)OCOC(=O)C(C)(C)C`, for which the Activity in the test with K562 [2] is >50 µM. Also, it took 2 µM to inhibit growth in the test on K562 [3] by half (GI50).

In the case of `CC(C)=CCC/C(C)=C/CC/C(C)=C/CC(P(=O)(OCOC(=O)C(C)(C)C)OCOC(=O)C(C)(C)C)P(=O)(OCOC(=O)C(C)(C)C)OCOC(=O)C(C)(C)C`, the Activity worked out at 96% in test [4] and 10 µM with K562 [2]. In the test on K562 [3], this compound gave a GI50 of 7.9 µM.

As to `CC(C)=CCC/C(C)=C/CC/C(C)=C/CC(P(=O)(O)O)P(=O)(O)O`, the Activity in test [4] came to 42%; with K562 [2], 10 µM. Also, the GI50 in the test with K562 [3] worked out at 90 µM.

For the compound `CC(C)=CCC/C(C)=C\CC/C(C)=C\CC(P(=O)(O)O)P(=O)(O)O`, the Activity with K562 [2] is >50 µM.

The compound `CC(C)=CCC/C(C)=C\CC/C(C)=C/CC(P(=O)(OCOC(=O)C(C)(C)C)OCOC(=O)C(C)(C)C)P(=O)(OCOC(=O)C(C)(C)C)OCOC(=O)C(C)(C)C` registered an Activity with K562 [2] of 10 µM. In the test on K562 [3], this compound showed a GI50 of 2.7 µM.

For `CC(C)=CCC/C(C)=C\CC(CC=C(C)C)(P(=O)(O)O)P(=O)(O)O`, in the test on K562 [1], the outcome was inactive. Besides, in test [8], the pIC50 was < 4.00. Besides, the Activity in the test with K562 [2] amounted to 50 µM. The GI50 in the test with K562 [3] is > 100 µM.

With `CC(C)=CCC/C(C)=C/CC(P(=O)(O)O)P(=O)(O)O`, in the test with K562 [1], the result was inactive. Also, the pIC50 in test [8] is 4.70. Besides, the Activity was 11% in test [5], >50 µM in the test with K562 [2] and 51% in test [6]. Further, in the test with K562 [3], the GI50 was > 100 µM.

`CC(C)=CCC/C(C)=C\CC(C/C=C(\C)CCC=C(C)C)(P(=O)(O)O)P(=O)(O)O` returned an Activity in the test on K562 [2] of 25 µM. Also, the GI50 with K562 [3] was > 100 µM.

For the compound `CC(C)=CCC/C(C)=C/CC/C(C)=C\CC(P(=O)(O)O)P(=O)(O)O`, the Activity with K562 [2] was >50 µM.

Consider `CC(C)=CCC(CC=C(C)C)(P(=O)(OCOC(=O)C(C)(C)C)OCOC(=O)C(C)(C)C)P(=O)(OCOC(=O)C(C)(C)C)OCOC(=O)C(C)(C)C`, for which the outcome in the test with K562 [7] was Active. Further, in the test on K562 [2], the Activity came out at 5 µM. In addition, the GI50 with K562 [3] worked out at 7.7 µM.
